Published values gathered from unrelated publications.
Each line is one published result; the experiments were not run side by side.
Effect on: cell growth or viability

For `COC(=O)c1c(C)ncn1CC(c1c[nH]c2ccc(C)cc12)c1c[nH]c2ccc(C)cc12`, the CC50 was > 20 µM (HaCaT; MTS; 24 h).
`CC(=O)O[C@@H]1c2c(ccc3ccc(=O)oc23)OC(C)(C)[C@@H]1OC(=O)C1(C)OC1C` (stereo partly drawn) gave an IC50 of 99.6 µM (WI-38; WST-1).
For `O=C(N[C@@H](Cc1ccccc1)C(=O)c1cc(-c2ccccc2)no1)[C@H](Cc1ccccc1)NC(=O)N1CCOCC1` (mixture of isomers), the CC50 was > 64 µM (MRC-5 SV2).
For `CCOC(=O)C(C(C)=O)=C1Sc2nc3ccc(S(=O)(=O)N4CCCC4)cc3nc2S1`, the viability was 48.2% (WI-38; MTT; 50 µM, 24 h).
The IC50 of `O=C(/C=C/c1ccc(O)c(O)c1)O[C@@H]1C[C@](O)(C(=O)O)C[C@@H](O)[C@H]1O` is reported as 91.2 µM (WI-38; WST-1; 48 h).
With `C[Si](C)(C)c1cc(C(=O)[C@H](Cc2ccccc2)NC(=O)[C@H](Cc2ccccc2)NC(=O)N2CCOCC2)no1` (single isomer, unassigned) the CC50 was > 64 µM (MRC-5 SV2).
`C[C@@H]1[C@H](O)[C@@H](C)/C=C/C=C/C=C/C=C/C=C/C=C/C=C/[C@H](O[C@@H]2O[C@H](C)[C@@H](O)[C@H](N)[C@@H]2O)C[C@@H]2O[C@](O)(C[C@@H](O)C[C@@H](O)[C@H](O)CC[C@@H](O)C[C@@H](O)CC(=O)O[C@H]1C)C[C@H](O)[C@H]2C(=O)O` has a CC50 of 7.95 µM (HaCaT; MTS; 24 h).
`O=Cc1ccc(CO)o1` gave an IC50 of 78.3 µM (WI-38; WST-1; 48 h).
The CC50 of `COC(=O)c1c(C)ncn1CC(c1cn(C)c2ccccc12)c1cn(C)c2ccccc12` is reported as > 20 µM (HaCaT; MTS; 24 h).
`O=c1c(O)c(-c2ccc(O)c(O)c2)oc2cc(O)cc(O)c12` has an IC50 of 87.6 µM (WI-38; WST-1; 48 h).
The CC50 of `O=C(N[C@@H](Cc1ccccc1)C(=O)c1cn(-c2ccccc2)nn1)[C@H](Cc1ccccc1)NC(=O)N1CCOCC1` (single isomer, unassigned) is reported as > 64 µM (MRC-5 SV2).
`O=c1cc(-c2ccc(O)c(O)c2)oc2cc(O)cc(O)c12` gave an IC50 of 90.8 µM (WI-38; WST-1; 48 h).
`O=C1CCCCC1=C1Sc2nc3ccc(S(=O)(=O)N4CCCC4)cc3nc2S1` gave a viability of 61.3% (WI-38; MTT; 50 µM, 24 h).
With `N=C(N)c1ccc(OCCCCCOc2ccc(C(=N)N)cc2)cc1` the CC50 was > 20 µM (HaCaT; MTS; 24 h).
With `O=C(N[C@H](CCc1ccccc1)C(=O)c1cc(Cc2ccccc2)on1)[C@H](Cc1ccccc1)NC(=O)N1CCOCC1` the CC50 was > 64 µM (MRC-5 SV2).
`COc1cccc2c1C(=O)c1c(O)c3c(c(O)c1C2=O)C[C@@](O)(C(=O)CO)C[C@@H]3O[C@H]1C[C@H](N)[C@H](O)[C@H](C)O1` has a viability of 7.8% (WI-38; MTT; 100 µM, 24 h).
`O=C(N[C@@H](Cc1ccccc1)C(=O)c1c[nH]nn1)[C@H](Cc1ccccc1)NC(=O)N1CCOCC1` has a CC50 of > 64 µM (MRC-5 SV2).
`C/C=C(/C)C(=O)O[C@@H]1[C@H](OC(C)=O)c2c(ccc3ccc(=O)oc23)OC1(C)C` has an IC50 of 120 µM (WI-38; WST-1).
With `N#CC(C(=O)Nc1cccc(C(F)(F)F)c1)=C1Sc2nc3ccc(S(=O)(=O)N4CCCC4)cc3nc2S1` the viability was 55.4% (WI-38; MTT; 50 µM, 24 h).
`CC1(C)CC[C@]2(C)CC[C@]3(C)[C@H]4CC=C5[C@@H](CC[C@H](O)C5(C)C)[C@]4(C)CC[C@@]3(C)[C@@H]2C1` gave an IC50 of 62.9 µM (WI-38; WST-1).
`O=C(N[C@@H](Cc1ccccc1)C(=O)c1nccs1)[C@H](Cc1ccccc1)NC(=O)N1CCOCC1` gave a CC50 of > 64 µM (MRC-5 SV2).
